ChEMBL document CHEMBL3351768, “7-(4-Alkylidenylpiperidinyl)-quinolone bacterial topoisomerase inhibitors” (2014)
Values after ≈ are worked out from the molar mass of the structure shown.

Experiments:
Type in all cases: functional
[1] = system: Streptococcus pneumoniae; experiment: Antibacterial activity against ciprofloxacin-susceptible Streptococcus pneumoniae ATCC49619 by broth microdilution method
How it was run: (§1)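 MIC by broth microdilution following CLSI M07-A9 guidelines for aerobically growing bacteria. Where a compound was tested more than once, across several test dates or batches, the modal MIC is reported.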

[2] = system: Staphylococcus aureus; experiment: Antibacterial activity against ciprofloxacin-susceptible Staphylococcus aureus OC4172 by broth microdilution method; how it was run: as §1
[3] = system: Streptococcus pneumoniae; experiment: Antibacterial activity against ciprofloxacin-resistant Streptococcus pneumoniae OC5465 clinical isolate by broth microdilution method
[4] = system: Streptococcus pneumoniae; experiment: Antibacterial activity against ciprofloxacin-resistant Streptococcus pneumoniae OC6608 clinical isolate by broth microdilution method
[5] = system: Streptococcus pneumoniae; experiment: Antibacterial activity against ciprofloxacin-resistant Streptococcus pneumoniae OC6578 clinical isolate by broth microdilution method
[6] = system: Escherichia coli; experiment: Antibacterial activity against Escherichia coli ATCC 25922 by broth microdilution method; how it was run: as §1
[7] = system: Staphylococcus aureus; experiment: Antibacterial activity against methicillin-resistant Staphylococcus aureus OC2805 by broth microdilution method
How it was run: (§2)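 Broth microdilution MIC per CLSI M07-A9 guidelines for aerobically growing bacteria. Where a compound was tested several times (multiple test dates and batches), the modal MIC is reported.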

[8] = system: Staphylococcus epidermidis; experiment: Antibacterial activity against methicillin-resistant Staphylococcus epidermidis OC5340 by broth microdilution method; how it was run: as §2

SMILES: CCNCC(Cl)=C1CCN(c2c(F)cc3c(=O)c(C(=O)O)cn(C4CC4)c3c2OC)CC1
- MIC [1]: 0.25 µg/mL (≈ 0.539 µM)
- MIC [2]: 0.12 µg/mL (≈ 0.259 µM)
- MIC [3]: 1 µg/mL (≈ 2.16 µM)
- MIC [4]: 1 µg/mL (≈ 2.16 µM)
- MIC [5]: 1 µg/mL (≈ 2.16 µM)

SMILES: CC(CN)=C1CCN(c2cc3c(cc2F)c(=O)c(C(=O)O)cn3C2CC2)CC1
- MIC [1]: 1 µg/mL (≈ 2.59 µM)
- MIC [2]: 0.12 µg/mL (≈ 0.311 µM)
- MIC [3]: 8 µg/mL (≈ 20.8 µM)
- MIC [4]: 8 µg/mL (≈ 20.8 µM)
- MIC [5]: 2 µg/mL (≈ 5.19 µM)

SMILES: NCC(F)=C1CCN(c2nc3c(cc2F)c(=O)c(C(=O)O)cn3C2CC2)CC1
- MIC [1]: 0.12 µg/mL (≈ 0.307 µM)
- MIC [2]: 0.03 µg/mL (≈ 0.0768 µM)
- MIC [3]: 1 µg/mL (≈ 2.56 µM)
- MIC [4]: 2 µg/mL (≈ 5.12 µM)
- MIC [5]: 0.5 µg/mL (≈ 1.28 µM)

SMILES: NCC(F)=C1CCN(c2c(F)cc3c(=O)c(C(=O)O)cn(C4CC4)c3c2OC(F)F)CC1
- MIC [1]: 0.25 µg/mL (≈ 0.549 µM)
- MIC [2]: 0.06 µg/mL (≈ 0.132 µM)
- MIC [3]: 0.25 µg/mL (≈ 0.549 µM)
- MIC [4]: 0.25 µg/mL (≈ 0.549 µM)
- MIC [5]: 2 µg/mL (≈ 4.39 µM)

SMILES: COc1c(N2CCC(=C(Cl)CNC(C)C)CC2)c(F)cc2c(=O)c(C(=O)O)cn(C3CC3)c12
- MIC [1]: 0.5 µg/mL (≈ 1.05 µM)
- MIC [2]: 0.12 µg/mL (≈ 0.251 µM)
- MIC [3]: 2 µg/mL (≈ 4.18 µM)
- MIC [5]: 4 µg/mL (≈ 8.37 µM)

SMILES: CC(CN)=C1CCN(c2nc3c(cc2F)c(=O)c(C(=O)O)cn3C2CC2)CC1
- MIC [1]: 0.12 µg/mL (≈ 0.311 µM)
- MIC [2]: 0.06 µg/mL (≈ 0.155 µM)
- MIC [3]: 1 µg/mL (≈ 2.59 µM)
- MIC [4]: 0.25 µg/mL (≈ 0.647 µM)
- MIC [5]: 1 µg/mL (≈ 2.59 µM)

SMILES: NCC(Cl)=C1CCN(c2c(F)cc3c(=O)c(C(=O)O)cn(C4CC4)c3c2OC(F)F)CC1
- MIC [1]: 0.12 µg/mL (≈ 0.254 µM)
- MIC [2]: 0.06 µg/mL (≈ 0.127 µM)
- MIC [3]: 0.12 µg/mL (≈ 0.254 µM)
- MIC [6]: 0.5 µg/mL (≈ 1.06 µM)
- MIC [7]: 1 µg/mL (≈ 2.12 µM)
- MIC [4]: 0.5 µg/mL (≈ 1.06 µM)
- MIC [5]: 1 µg/mL (≈ 2.12 µM)
- MIC [8]: 0.5 µg/mL (≈ 1.06 µM)

SMILES: NCC=C1CCN(c2nc3c(cc2F)c(=O)c(C(=O)O)cn3C2CC2)CC1
- MIC [1]: 0.5 µg/mL (≈ 1.34 µM)
- MIC [2]: 0.12 µg/mL (≈ 0.322 µM)
- MIC [4]: 8 µg/mL (≈ 21.5 µM)
- MIC [5]: 8 µg/mL (≈ 21.5 µM)

SMILES: COc1c(N2CCC(=C(C)CN)CC2)c(F)cc2c(=O)c(C(=O)O)cn(C3CC3)c12
- MIC [1]: 0.12 µg/mL (≈ 0.289 µM)
- MIC [2]: 0.03 µg/mL (≈ 0.0722 µM)
- MIC [3]: 0.25 µg/mL (≈ 0.602 µM)
- MIC [5]: 0.25 µg/mL (≈ 0.602 µM)

SMILES: CNCC(Cl)=C1CCN(c2c(F)cc3c(=O)c(C(=O)O)cn(C4CC4)c3c2OC)CC1
- MIC [1]: 0.06 µg/mL (≈ 0.133 µM)
- MIC [2]: ≤ 0.015 µg/mL
- MIC [3]: 0.25 µg/mL (≈ 0.556 µM)
- MIC [6]: 0.5 µg/mL (≈ 1.11 µM)
- MIC [7]: 0.5 µg/mL (≈ 1.11 µM)
- MIC [4]: 0.25 µg/mL (≈ 0.556 µM)
- MIC [5]: 0.5 µg/mL (≈ 1.11 µM)
- MIC [8]: 0.5 µg/mL (≈ 1.11 µM)

SMILES: CC(CN)=C1CCN(c2c(F)cc3c(=O)c(C(=O)O)cn4c3c2OCC4C)CC1 (racemic)
- MIC [1]: 1 µg/mL (≈ 2.49 µM)
- MIC [2]: 0.5 µg/mL (≈ 1.25 µM)
- MIC [3]: > 16 µg/mL
- MIC [4]: 4 µg/mL (≈ 9.96 µM)
- MIC [5]: > 16 µg/mL

SMILES: C[C@H]1COc2c(N3CCC(=C(Cl)CN)CC3)c(F)cc3c(=O)c(C(=O)O)cn1c23
- MIC [1]: 0.03 µg/mL (≈ 0.0711 µM)
- MIC [2]: ≤ 0.015 µg/mL
- MIC [3]: 0.5 µg/mL (≈ 1.19 µM)
- MIC [4]: 0.25 µg/mL (≈ 0.593 µM)
- MIC [5]: 0.25 µg/mL (≈ 0.593 µM)

SMILES: O=C(O)c1cn(C2CC2)c2cc(N3CCNCC3)c(F)cc2c1=O [CIPROFLOXACIN]
- MIC [1]: 1 µg/mL (≈ 3.02 µM)
- MIC [2]: 0.12 µg/mL (≈ 0.362 µM)
- MIC [8]: 8 µg/mL (≈ 24.1 µM)

SMILES: NCC(Cl)=C1CCN(c2cc3c(cc2F)c(=O)c(C(=O)O)cn3C2CC2)CC1
- MIC [1]: 0.12 µg/mL (≈ 0.296 µM)
- MIC [2]: 0.03 µg/mL (≈ 0.0739 µM)
- MIC [3]: 1 µg/mL (≈ 2.46 µM)
- MIC [5]: 0.5 µg/mL (≈ 1.23 µM)

SMILES: COc1c(N2CCC(=C(Cl)CN)CC2)c(F)cc2c(=O)c(C(=O)O)cn(C3CC3)c12
- MIC [1]: 0.06 µg/mL (≈ 0.138 µM)
- MIC [2]: ≤ 0.015 µg/mL
- MIC [3]: 0.25 µg/mL (≈ 0.574 µM)
- MIC [6]: 0.25 µg/mL (≈ 0.574 µM)
- MIC [7]: 0.25 µg/mL (≈ 0.574 µM)
- MIC [4]: 0.25 µg/mL (≈ 0.574 µM)
- MIC [5]: 0.25 µg/mL (≈ 0.574 µM)
- MIC [8]: 0.25 µg/mL (≈ 0.574 µM)

SMILES: CC1COc2c(N3CCC(=C(F)CN)CC3)c(F)cc3c(=O)c(C(=O)O)cn1c23 (racemic)
- MIC [1]: 0.5 µg/mL (≈ 1.23 µM)
- MIC [2]: 0.25 µg/mL (≈ 0.617 µM)
- MIC [3]: 8 µg/mL (≈ 19.7 µM)
- MIC [4]: 2 µg/mL (≈ 4.93 µM)
- MIC [5]: 8 µg/mL (≈ 19.7 µM)

SMILES: NCC(F)=C1CCN(c2cc3c(cc2F)c(=O)c(C(=O)O)cn3C2CC2)CC1
- MIC [1]: 0.06 µg/mL (≈ 0.154 µM)
- MIC [2]: 0.03 µg/mL (≈ 0.077 µM)
- MIC [5]: 1 µg/mL (≈ 2.57 µM)

SMILES: COc1c(N2CCC(=C(F)CN)CC2)c(F)cc2c(=O)c(C(=O)O)cn(C3CC3)c12
- MIC [1]: 0.12 µg/mL (≈ 0.286 µM)
- MIC [2]: 0.03 µg/mL (≈ 0.0715 µM)
- MIC [3]: 0.5 µg/mL (≈ 1.19 µM)
- MIC [4]: 0.5 µg/mL (≈ 1.19 µM)
- MIC [5]: 1 µg/mL (≈ 2.38 µM)

SMILES: NCC(Cl)=C1CCN(c2nc3c(cc2F)c(=O)c(C(=O)O)cn3C2CC2)CC1
- MIC [1]: 0.12 µg/mL (≈ 0.295 µM)
- MIC [2]: 0.06 µg/mL (≈ 0.147 µM)
- MIC [3]: 1 µg/mL (≈ 2.46 µM)
- MIC [4]: 1 µg/mL (≈ 2.46 µM)
- MIC [5]: 0.25 µg/mL (≈ 0.614 µM)

SMILES: COc1c(N2CCC(=C(Cl)CN(C)C)CC2)c(F)cc2c(=O)c(C(=O)O)cn(C3CC3)c12
- MIC [1]: 0.5 µg/mL (≈ 1.08 µM)
- MIC [2]: 0.25 µg/mL (≈ 0.539 µM)
- MIC [3]: 2 µg/mL (≈ 4.31 µM)
- MIC [4]: 8 µg/mL (≈ 17.2 µM)
- MIC [5]: 8 µg/mL (≈ 17.2 µM)
